Assay results published in ChEMBL document CHEMBL3352384, “Synthesis and biological activity of new salicylanilide N,N-disubstituted carbamates and thiocarbamates” (Bioorg Med Chem, 2014).
In brackets after ≈: the same amount, converted by molar mass.

Legend:
[1] = system: Trichophyton mentagrophytes; test: Antimicrobial activity against Trichophyton mentagrophytes 445 after 72 hrs by microdilution method; type: functional; conditions: Trichophyton mentagrophytes, 445, 72 h
Outline: (§1)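 Broth microdilution in RPMI 1640 with glutamine, with fluconazole and amphotericin B as references. For filamentous fungi, MIC is expressed as the IC50, i.e. the concentration giving 50% growth reduction versus control. Each determination was done twice.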

[2] = Selectivity index, ratio of IC50 for human HepG2 cells to MIC for Trichophyton mentagrophytes 445
HepG2 = test: Cytotoxicity against human HepG2 cells assessed as reduction in cell viability after 24 hrs by MTS assay; type: cell-based; conditions: HepG2, 24 h
Outline: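 HepG2 hepatocellular carcinoma cells (passage 3–4) were grown in Eagle's MEM with 10% FBS, 1% L-glutamine and non-essential amino acids. Compounds were added from DMSO at eight concentrations in triplicate, with 10% DMSO as the 0% viability control. Viability was read by tetrazolium salt reduction (CellTiter 96 AQueous One). IC50 is the concentration reducing viability to 50% of control.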

[3] = system: Trichophyton mentagrophytes; test: Antimicrobial activity against Trichophyton mentagrophytes 445 after 120 hrs by microdilution method; type: functional; conditions: Trichophyton mentagrophytes, 445, 120 h; outline: as §1
Mycobacterium kansasii [4] = test: Antimycobacterial activity against Mycobacterium kansasii 235/80 assessed as complete growth inhibition after 14 days; type: functional; conditions: 235/80, 336 h
Outline: (§2)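 Dilutions of M. kansasii inoculum were 10-4 for strain 235/80 and 10-5 for clinical isolate 6509/96. MIC was the lowest concentration giving complete growth inhibition, run in quadruplicate and repeated twice.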

[5] = system: Mycobacterium tuberculosis; test: Antimycobacterial activity against Mycobacterium tuberculosis H37Rv 331/88 assessed as complete growth inhibition after 14 days; type: functional; conditions: H37Rv 331/88, 336 h
Outline: (§3)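 M. tuberculosis 331/88 (H37Rv) inoculum diluted 10-3, M. avium 330/88 diluted 10-5. MIC is the lowest concentration giving complete growth inhibition. Isoniazid and p-aminosalicylic acid as references. Quadruplicate, repeated twice.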

Mycobacterium avium [6] = test: Antimycobacterial activity against Isoniazid, rifampicin, ofloxacin and ethambutol-resistant Mycobacterium avium 330/88 assessed as complete growth inhibition after 14 days; type: functional; conditions: 330/88, 336 h; outline: as §3
[7] = Selectivity index, ratio of IC50 for human HepG2 cells to MIC for atypical mycobacteria
Outline: (§4)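 Selectivity index = HepG2 IC50 / MIC. HepG2 cells (passage 3–4) grown in Eagle's MEM with 10% FBS, L-glutamine and non-essential amino acids. Compounds added from DMSO, eight concentrations in triplicate, tetrazolium-reduction colorimetric read-out. IC50 is the concentration reducing viability to 50% of control; 10% DMSO as 0% viability.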

Mycobacterium kansasii [8] = test: Antimycobacterial activity against clinical isolate Mycobacterium kansasii 6509/96 assessed as complete growth inhibition after 21 days; type: functional; conditions: 6509/96, 504 h; outline: as §2
Mycobacterium kansasii [9] = test: Antimycobacterial activity against clinical isolate Mycobacterium kansasii 6509/96 assessed as complete growth inhibition after 14 days; type: functional; conditions: 6509/96, 336 h; outline: as §2
Mycobacterium kansasii [10] = test: Antimycobacterial activity against Mycobacterium kansasii 235/80 assessed as complete growth inhibition after 21 days; type: functional; conditions: 235/80, 504 h; outline: as §2
Mycobacterium kansasii [11] = test: Antimycobacterial activity against clinical isolate Mycobacterium kansasii 6509/96 assessed as complete growth inhibition after 7 days; type: functional; conditions: 6509/96, 168 h; outline: as §2
[12] = Selectivity index, ratio of IC50 for human HepG2 cells to MIC for Mycobacterium tuberculosis H37Rv; type: toxicity, cell-based; conditions: read-out: Selectivity Index
Outline: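 Selectivity index = HepG2 IC50 / MIC. HepG2 cells (passage 3–4) grown in Eagle's MEM with 10% FBS, L-glutamine and non-essential amino acids. Compounds added from DMSO, eight concentrations in triplicate, tetrazolium-reduction colorimetric read-out.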

[13] = system: Mycobacterium tuberculosis; test: Antimycobacterial activity against Mycobacterium tuberculosis H37Rv 331/88 assessed as complete growth inhibition after 21 days; type: functional; conditions: H37Rv 331/88, 504 h; outline: as §3
Mycobacterium kansasii [14] = test: Antimycobacterial activity against Mycobacterium kansasii 235/80 assessed as complete growth inhibition after 7 days; type: functional; conditions: 235/80, 168 h; outline: as §2
[15] = Inhibition of Mycobacterium tuberculosis H37Rv isocitrate lyase assessed as glyoxylate phenyl hydrazone formation at 10 uM
Mycobacterium avium [16] = test: Antimycobacterial activity against Isoniazid, rifampicin, ofloxacin and ethambutol-resistant Mycobacterium avium 330/88 assessed as complete growth inhibition after 21 days; type: functional; conditions: 330/88, 504 h; outline: as §3
Enterococcus sp. [17] = test: Antimicrobial activity against Enterococcus sp. J 14365/08 after 24 hrs by microdilution method; type: functional; conditions: J 14365/08, 24 h
Outline: (§5)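 Broth microdilution in Mueller-Hinton broth, compounds dissolved in DMSO, final concentrations 500 to 0.49 µM. Benzylpenicillin and bacitracin were run as comparators. MIC was taken as 95% (IC95) or greater growth reduction versus control. Each determination was done twice.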

[18] = system: Staphylococcus epidermidis; test: Antimicrobial activity against Staphylococcus epidermidis H 6966/08 after 48 hrs by microdilution method; type: functional; conditions: H 6966/08, 48 h; outline: as §5
Staphylococcus aureus [19] = test: Antimicrobial activity against methicillin-resistant Staphylococcus aureus H 5996/08 after 24 hrs by microdilution method; type: functional; conditions: H 5996/08, 24 h
Outline: (§6)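 Mueller-Hinton broth microdilution; compounds dissolved in DMSO, final concentrations 500 to 0.49 µM. […] Benzylpenicillin and bacitracin as comparators. Each determination done twice.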

Staphylococcus aureus [20] = test: Antimicrobial activity against methicillin-resistant Staphylococcus aureus H 5996/08 after 48 hrs by microdilution method; type: functional; conditions: H 5996/08, 48 h; outline: as §6
[21] = system: Staphylococcus epidermidis; test: Antimicrobial activity against Staphylococcus epidermidis H 6966/08 after 24 hrs by microdilution method; type: functional; conditions: H 6966/08, 24 h; outline: as §5
[22] = Selectivity index, ratio of IC50 for human HepG2 cells to MIC for methicillin-resistant Staphylococcus aureus H 5996/08; outline: as §4
Staphylococcus aureus [23] = test: Antimicrobial activity against Staphylococcus aureus CCM 4516/08 after 24 hrs by microdilution method; type: functional; conditions: CCM 4516/08, 24 h; outline: as §6
Enterococcus sp. [24] = test: Antimicrobial activity against Enterococcus sp. J 14365/08 after 48 hrs by microdilution method; type: functional; conditions: J 14365/08, 48 h; outline: as §5
Staphylococcus aureus [25] = test: Antimicrobial activity against Staphylococcus aureus CCM 4516/08 after 48 hrs by microdilution method; type: functional; conditions: CCM 4516/08, 48 h; outline: as §6

Compound | MIC [1] | Selectivity Index [2] | IC50 (HepG2) | MIC [3] | MIC (Mycobacterium kansasii [4]) | MIC [5] | MIC (Mycobacterium avium [6]) | Selectivity Index [7] | MIC (Mycobacterium kansasii [8]) | MIC (Mycobacterium kansasii [9]) | MIC (Mycobacterium kansasii [10]) | MIC (Mycobacterium kansasii [11]) | selectivity ratio [12] | MIC [13] | MIC (Mycobacterium kansasii [14]) | inhibition [15] | MIC (Mycobacterium avium [16]) | MIC (Enterococcus sp. [17]) | MIC [18] | MIC (Staphylococcus aureus [19]) | further results
C[C@@H]1[C@H](O)[C@@H](C)/C=C/C=C/C=C/C=C/C=C/C=C/C=C/[C@H](O[C@@H]2O[C@H](C)[C@@H](O)[C@H](N)[C@@H]2O)C[C@@H]2O[C@](O)(C[C@@H](O)C[C@@H](O)[C@H](O)CC[C@@H](O)C[C@@H](O)CC(=O)O[C@H]1C)C[C@H](O)[C@H]2C(=O)O [AMPHOTERICIN B] | 1.95 µM (≈ 1.8 µg/mL) | 1.3 | 2.5 µM | 1.95 µM (≈ 1.8 µg/mL) | – | – | – | – | – | – | – | – | – | – | – | – | – | – | – | – | –
O=C(Nc1ccc(Cl)cc1)c1cc(Cl)ccc1O | – | 11.1 | 21.7 µM | – | 8 µM (≈ 2.26 µg/mL) | 4 µM (≈ 1.13 µg/mL) | 8 µM (≈ 2.26 µg/mL) | 1.4 | 8 µM (≈ 2.26 µg/mL) | 8 µM (≈ 2.26 µg/mL) | 8 µM (≈ 2.26 µg/mL) | 4 µM (≈ 1.13 µg/mL) | 5.4 | 4 µM (≈ 1.13 µg/mL) | 4 µM (≈ 1.13 µg/mL) | 13% | 16 µM (≈ 4.51 µg/mL) | – | – | – | –
CN(C)C(=S)Oc1ccc(Cl)cc1C(=O)Nc1ccc(C(F)(F)F)cc1 | 500 µM (≈ 201 µg/mL) | <1 | 67.3 µM | 500 µM (≈ 201 µg/mL) | 32 µM (≈ 12.9 µg/mL) | 4 µM (≈ 1.61 µg/mL) | 16 µM (≈ 6.45 µg/mL) | 2.1 | 32 µM (≈ 12.9 µg/mL) | 32 µM (≈ 12.9 µg/mL) | 32 µM (≈ 12.9 µg/mL) | 16 µM (≈ 6.45 µg/mL) | 16.8 | 4 µM (≈ 1.61 µg/mL) | 16 µM (≈ 6.45 µg/mL) | 12% | 16 µM (≈ 6.45 µg/mL) | > 500 µM | 31.2 µM (≈ 12.6 µg/mL) | 7.81 µM (≈ 3.15 µg/mL) | MIC (Staphylococcus aureus [20]): 7.81 µM (≈ 3.15 µg/mL); MIC [21]: 31.2 µM (≈ 12.6 µg/mL); Selectivity Index [22]: 8.6; MIC (Staphylococcus aureus [23]): 7.81 µM (≈ 3.15 µg/mL); MIC (Enterococcus sp. [24]): > 500 µM; MIC (Staphylococcus aureus [25]): 7.81 µM (≈ 3.15 µg/mL)
CN(C)C(=O)Oc1ccc(Cl)cc1C(=O)Nc1ccc(F)cc1 | 125 µM (≈ 42.1 µg/mL) | 3.6 | 444 µM | 125 µM (≈ 42.1 µg/mL) | 125 µM (≈ 42.1 µg/mL) | 32 µM (≈ 10.8 µg/mL) | 125 µM (≈ 42.1 µg/mL) | 3.6 | 125 µM (≈ 42.1 µg/mL) | 125 µM (≈ 42.1 µg/mL) | 125 µM (≈ 42.1 µg/mL) | 62.5 µM (≈ 21 µg/mL) | 14 | 32 µM (≈ 10.8 µg/mL) | 62.5 µM (≈ 21 µg/mL) | 8% | 125 µM (≈ 42.1 µg/mL) | 125 µM (≈ 42.1 µg/mL) | > 125 µM | > 125 µM | MIC (Staphylococcus aureus [20]): > 125 µM; MIC [21]: > 125 µM; Selectivity Index [22]: <=3.6; MIC (Staphylococcus aureus [23]): 125 µM (≈ 42.1 µg/mL); MIC (Enterococcus sp. [24]): > 125 µM; MIC (Staphylococcus aureus [25]): > 125 µM
O=C(Nc1ccc(Br)cc1)c1cc(Cl)ccc1O | – | 16 | 15.7 µM | – | 8 µM (≈ 2.61 µg/mL) | 4 µM (≈ 1.31 µg/mL) | 8 µM (≈ 2.61 µg/mL) | 1 | 8 µM (≈ 2.61 µg/mL) | 8 µM (≈ 2.61 µg/mL) | 8 µM (≈ 2.61 µg/mL) | 4 µM (≈ 1.31 µg/mL) | 3.9 | 4 µM (≈ 1.31 µg/mL) | 4 µM (≈ 1.31 µg/mL) | 13% | 16 µM (≈ 5.23 µg/mL) | – | – | – | –
CC1(C)S[C@@H]2[C@H](NC(=O)Cc3ccccc3)C(=O)N2[C@H]1C(=O)O [PENICILLIN G] | – | – | > 10000 µM | – | – | – | – | – | – | – | – | – | – | – | – | – | – | 7.81 µM (≈ 2.61 µg/mL) | 250 µM (≈ 83.6 µg/mL) | 62.5 µM (≈ 20.9 µg/mL) | MIC (Staphylococcus aureus [20]): 125 µM (≈ 41.8 µg/mL); MIC [21]: 250 µM (≈ 83.6 µg/mL); Selectivity Index [22]: >10.2; MIC (Staphylococcus aureus [23]): 0.98 µM (≈ 0.328 µg/mL); MIC (Enterococcus sp. [24]): 15.6 µM (≈ 5.22 µg/mL); MIC (Staphylococcus aureus [25]): 0.98 µM (≈ 0.328 µg/mL)
O=C(Nc1ccc(F)cc1)c1cc(Cl)ccc1O | – | 3.3 | 26.1 µM | – | 16 µM (≈ 4.25 µg/mL) | 8 µM (≈ 2.13 µg/mL) | 16 µM (≈ 4.25 µg/mL) | 0.8 | 16 µM (≈ 4.25 µg/mL) | 16 µM (≈ 4.25 µg/mL) | 16 µM (≈ 4.25 µg/mL) | 8 µM (≈ 2.13 µg/mL) | 3.3 | 8 µM (≈ 2.13 µg/mL) | 8 µM (≈ 2.13 µg/mL) | 14% | 32 µM (≈ 8.5 µg/mL) | – | – | – | –
OC(Cn1cncn1)(Cn1cncn1)c1ccc(F)cc1F [FLUCONAZOLE] | 7.81 µM (≈ 2.39 µg/mL) | >2.4 | > 300 µM | 125 µM (≈ 38.3 µg/mL) | – | – | – | – | – | – | – | – | – | – | – | – | – | – | – | – | –
